Assay results taken from ChEMBL document CHEMBL1138488, “Synthesis and biological evaluation of 3,3-difluoropyridine-2,4(1H,3H)-dione and 3-deaza-3-fluorouracil base and nucleoside derivatives” (J Med Chem, 2009).
Calls of active or inactive are those of the source. The rule behind the calls is not given here.

Assays:
Human respirovirus 3 = experiment: Antiviral activity against Parainfluenza virus type 3 infected in african green monkey Vero cells assessed as inhibition of virus-induced cytopathic effect at <=100 uM; assay type: functional, organism-based
Method in brief: (§1)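 Confluent cell monolayers were inoculated with 100 CCID₅₀ of virus, and virus was adsorbed for 1 h. Residual virus was then removed and cells were incubated with serial compound concentrations ([…], ... µM). Cytopathicity was scored once it reached completion in untreated virus-infected control cultures.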

[1] = system: Mammalian orthoreovirus 3; experiment: Antiviral activity against Reovirus 3 infected in african green monkey Vero cells assessed as inhibition of virus-induced cytopathic effect at <=100 uM; assay type: functional, organism-based
Sindbis virus = experiment: Antiviral activity against Sindbis virus infected in african green monkey Vero cells assessed as inhibition of virus-induced cytopathic effect at <=100 uM; assay type: functional, organism-based; method in brief: as §1
Punta Toro virus = experiment: Antiviral activity against Punta Toro virus infected in african green monkey Vero cells assessed as inhibition of virus-induced cytopathic effect at <=100 uM; assay type: functional, organism-based; method in brief: as §1
Human betaherpesvirus 5 [2] = experiment: Antiviral activity against HCMV AD169 infected in HEL cells assessed as inhibition of virus-induced cytopathic effect at <=100 uM; assay type: functional, organism-based; method in brief: as §1
Human betaherpesvirus 5 [3] = experiment: Antiviral activity against HCMV Davis infected in HEL cells assessed as inhibition of virus-induced cytopathic effect at <=100 uM; assay type: functional, organism-based; method in brief: as §1
Human alphaherpesvirus 3 [4] = experiment: Antiviral activity against thymidine kinase expressing Varicella zoster virus Oka infected in human HEL cells assessed as inhibition of virus-induced cytopathic effect at <=100 uM; assay type: functional, organism-based; method in brief: as §1
Human alphaherpesvirus 3 [5] = experiment: Antiviral activity against thymidine kinase deficient Varicella zoster virus 07/1 infected in human HEL cells assessed as inhibition of virus-induced cytopathic effect at <=100 uM; assay type: functional, organism-based; method in brief: as §1
[6] = system: Human immunodeficiency virus 1; experiment: Antiviral activity against HIV1 3B replication in human CEM cells assessed as virus-induced giant cell formation at <=100 uM after 4 days; assay type: functional, organism-based; conditions: CCRF-CEM
Method in brief: (§2)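 CEM cells (~3 × 10⁵ cells/cm³) were infected with 100 CCID₅₀/mL of HIV-1(III_B) or HIV-2(ROD) and seeded into wells containing compound dilutions. After 4 days at 37 °C, virus-induced giant cell formation was examined microscopically.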

[7] = system: Human immunodeficiency virus 2; experiment: Antiviral activity against HIV2 ROD replication in human CEM cells assessed as virus-induced giant cell formation at <=100 uM after 4 days; assay type: functional, organism-based; conditions: CCRF-CEM; method in brief: as §2
[8] = Cytostatic activity against mouse L1210 cells after 2 days by Coulter counting analysis; assay type: ADME, cell-based
Method in brief: (§3)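 Murine leukemia L1210 cells were seeded at 50000 cells per well with varying compound concentrations. Viable cell number was counted by Coulter counter after 2 days.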

[9] = Cytostatic activity against human Molt4/C8 cells after 3 days by Coulter counting analysis; assay type: ADME, cell-based, MOLT-4
Method in brief: (§4)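 Molt4/C8 or CEM lymphocytes were seeded at 75000 cells per well with varying compound concentrations. Viable cells were counted by Coulter counter after 3 days. CC₅₀ is the concentration inhibiting cell proliferation by 50%.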

[10] = Cytostatic activity against human CEM cells after 3 days by Coulter counting analysis; assay type: cell-based, CCRF-CEM; method in brief: as §4
L1210 = experiment: Cytostatic activity against mouse L1210 cells at <=500 uM after 2 days by Coulter counting analysis; assay type: ADME, cell-based; conditions: l1210, 48 h; method in brief: as §3
[11] = Cytostatic activity against human Molt4/C8 cells at <=500 uM after 3 days by Coulter counting analysis; assay type: ADME, cell-based; conditions: molt-4, 72 h; method in brief: as §4
CCRF-CEM = experiment: Cytostatic activity against human CEM cells at <=500 uM after 3 days by Coulter counting analysis; assay type: cell-based; conditions: 72 h; method in brief: as §4
Human alphaherpesvirus 1 [12] = experiment: Antiviral activity against HSV1 KOS infected in HEL cells assessed as virus-induced cytopathic effect at <=100 uM; assay type: functional, organism-based
Human alphaherpesvirus 1 [13] = experiment: Antiviral activity against acyclovir-resistant […] kinase-deficient HSV1 KOS infected in HEL cells assessed as virus-induced cytopathic effect at <=100 uM; assay type: functional, organism-based
Human alphaherpesvirus 2 = experiment: Antiviral activity against HSV2 strain G infected in HEL cells assessed as virus-induced cytopathic effect at <=100 uM; assay type: functional, organism-based
Vaccinia virus = experiment: Antiviral activity against Vaccinia virus infected in HEL cells assessed as inhibition of virus-induced cytopathic effect at <=100 uM; assay type: functional, organism-based; conditions: Orthopoxvirus vaccinia
[14] = system: Vesicular stomatitis virus; experiment: Antiviral activity against Vesicular stomatitis virus infected in HEL cells assessed as inhibition of virus-induced cytopathic effect at <=100 uM; assay type: functional, organism-based
[15] = system: Vesicular stomatitis virus; experiment: Antiviral activity against Vesicular stomatitis virus infected in human HeLa cells assessed as inhibition of virus-induced cytopathic effect at <=100 uM; assay type: functional, organism-based
Coxsackievirus B4 = experiment: Antiviral activity against Coxsackievirus B4 infected in human HeLa cells assessed as inhibition of virus-induced cytopathic effect at <=100 uM; assay type: functional, organism-based; method in brief: as §1
[16] = system: Respiratory syncytial virus; experiment: Antiviral activity against Respiratory syncytial virus infected in human HeLa cells assessed as inhibition of virus-induced cytopathic effect at <=100 uM; assay type: functional, organism-based; method in brief: as §1
[17] = system: Moloney murine sarcoma virus; experiment: Antiviral activity against Moloney sarcoma virus replication infected in mouse […] cells assessed as virus-induced transformation of cells at <=100 uM measured on day 6 postinfection; assay type: functional, organism-based
Method in brief: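 Murine C3H/3T3 embryo fibroblasts were grown to confluency and infected with Moloney murine sarcoma virus at 75 focus-forming units. Compound concentrations were then added, and virus-induced transformation was examined microscopically at day 6 postinfection.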

SMILES	Activity (Human respirovirus 3)	Activity [1]	Activity (Sindbis virus)	Activity (Punta Toro virus)	Activity (Human betaherpesvirus 5 [2])	Activity (Human betaherpesvirus 5 [3])	Activity (Human alphaherpesvirus 3 [4])	Activity (Human alphaherpesvirus 3 [5])	Activity [6]	Activity [7]	Activity (L1210)	Activity [11]	Activity (CCRF-CEM)	Activity (Human alphaherpesvirus 1 [12])	Activity (Human alphaherpesvirus 1 [13])	Activity (Human alphaherpesvirus 2)	Activity (Vaccinia virus)	Activity [14]	Activity [15]	Activity (Coxsackievirus B4)	also measured
O=c1c(F)c(O)ccn1[C@@H]1O[C@H](CO)[C@@H](O)[C@H]1O	inactive	inactive	inactive	inactive	inactive	inactive	inactive	inactive	inactive	inactive	Not Active	Not Active	Not Active	inactive	inactive	inactive	inactive	inactive	inactive	inactive	CC50 at 48 h [8]: 6.7 µM; CC50 at 72 h [9]: 4.4 µM; CC50 at 72 h [10]: 9.6 µM; Activity [16]: inactive; Activity [17]: inactive
NC(=O)Cc1ccn([C@@H]2O[C@H](CO)[C@@H](O)[C@H]2O)c(=O)c1F	inactive	inactive	inactive	inactive	inactive	inactive	inactive	inactive	inactive	inactive	Not Active	Not Active	Not Active	inactive	inactive	inactive	inactive	inactive	inactive	inactive	Activity [16]: inactive; Activity [17]: inactive
C#CC1(O)C=CN([C@H]2C[C@H](O)[C@@H](CO)O2)C(=O)C1(F)F (some centres undefined)	inactive	inactive	inactive	inactive	inactive	inactive	inactive	inactive	inactive	inactive	Not Active	Not Active	Not Active	inactive	inactive	inactive	inactive	inactive	inactive	inactive	Activity [16]: inactive; Activity [17]: inactive
